Most compounds without a hit are left out; they make up all but 3.7% or so of the library.
hERG rescue – compounds protecting human hERG from proarrhythmic drug block. activation (rescue from dofetilide block), less the hit threshold, % at 10 µM. hit rate 0.51% among 310,000. CHO-hERG, FluxOR thallium flux, dofetilide IC70 present;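 active = activation above the mean of controls blocked by dofetilide plus 5 SD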;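 also: thallium influx through hERG after potassium depolarization seen as dye fluorescence rise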
KCNQ1 pot – potentiates or activates the human KCNQ1 potassium channel | P51787 | CHO-K1 KCNQ1, thallium flux FluxOR fluorescence; hits give high values | B-score at 10 µM | hit rate 0.35% among 310,000 | AID 2648;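 active = fluorescence ratio B-score, a plate-corrected score, at least three library SD, with initial intensity B-score within 5 SD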
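Assay system: CHO-K1 cells stably expressing KCNQ1; Medium: assay buffer with matched DMSO; Also added: K+/Tl+ depolarizing stimulus; Dosing: single dose; Timing: dye 90 min, compound 20 min, room temperature; Measured by: kinetic FluxOR thallium fluorescence, 10-s 1-Hz baseline, 110-s post-stimulus read; Read-out: peak-minus-minimum fluorescence over initial fluorescence, negative-control normalized, B-scored.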
Kir21 inh – inhibitors of mouse Kir2.1 inward-rectifier potassium channel; HEK293-Kir2.1, FluxOR thallium flux fluorescence; hits give low values; AID 1672; B-score at 10 µM; hit rate 0.85% among 310,000;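 active = fluorescence ratio B-score at or below minus 3 SD of library scores, with starting-brightness B-score within 2 SD, cut at about -4.2 in these data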;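 also: channel flux triggered by added potassium and thallium sulfate stimulus; B-score of peak minus minimum fluorescence over baseline after thallium stimulus; more negative B-score means stronger Kir2.1 block with less thallium influx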
KCNQ1 block – human KCNQ1 channel inhibition; B-score at 10 µM; CHO-K1 KCNQ1, FluxOR thallium flux fluorescence; hits give high values; P51787; hit rate 1.3% among 310,000; AID 2642;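 active = compounds whose thallium flux B-score, printed positive for inhibition, exceeds three library SD while starting fluorescence stays within three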;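 also: channel opened by potassium depolarization with thallium stimulus after 20 min compound exposure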
KCNK9 block – inhibitors of human KCNK9 two-pore domain potassium channel | Q9NPC2 | HEK293 KCNK9, FluxOR thallium flux fluorescence; hits give low values | B-score at 10 µM | hit rate 1.2% among 310,000;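 active = ratio B-score over 3 SD below the library mean, with starting fluorescence within 5 SD of its mean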;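 also: negative B-score means less thallium flux so channel inhibition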
KCNK3 inh – human KCNK3 channel inhibition, primary screen; O14649; CHO-KCNK3 thallium flux, FluxOR fluorescence; hits give low values; B-score at 10 µM; hit rate 0.84% among 340,000;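 active = B-score under library mean minus 4 SD, starting fluorescence ratio at most library mean plus 5 SD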;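 also: more negative B-score means stronger inhibition of thallium flux through KCNK3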
Target sequence (O14649 whole entry, looked up): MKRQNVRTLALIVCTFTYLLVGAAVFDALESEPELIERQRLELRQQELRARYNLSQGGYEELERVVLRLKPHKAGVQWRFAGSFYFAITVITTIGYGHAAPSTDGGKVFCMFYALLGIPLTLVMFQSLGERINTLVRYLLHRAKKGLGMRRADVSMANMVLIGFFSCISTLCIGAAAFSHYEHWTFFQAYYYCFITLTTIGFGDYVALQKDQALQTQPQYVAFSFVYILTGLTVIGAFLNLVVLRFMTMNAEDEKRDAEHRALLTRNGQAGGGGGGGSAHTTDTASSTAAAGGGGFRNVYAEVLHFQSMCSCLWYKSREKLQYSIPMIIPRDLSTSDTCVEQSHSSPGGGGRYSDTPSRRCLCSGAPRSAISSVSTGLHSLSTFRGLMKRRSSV
KCNK9 inh conf – confirmation of human KCNK9 potassium channel inhibitors | shares compounds with KCNK9 block | HEK293 KCNK9 cells, FluxOR thallium flux fluorescence | inhibition, % at 10 µM | hit rate 43% among 4,900 | AID 492992;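 active = thallium signal inhibited by more than 5 SD of the compound-free buffer control wells, on both duplicate plates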
Kir2-1 spec – mouse Kir2.1 off-target activity of KCNK9 modulators. shares compounds with KCNK9 block. Kir2.1 cells, FluxOR thallium flux fluorescence. inhibition, % at 10 µM. hit rate 4% among 4,900. AID 492993;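 active = thallium signal drop more than 5 SD beyond the mean of the no-compound control wells, seen in both duplicate plates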;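 also: signal is fluorescence rise after thallium addition divided by baseline fluorescence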
HEK293 Tl ctr – non-induced cell nonspecific activity of KCNK9 modulators | AID 492997 | hit rate 40% among 4,900 | shares compounds with KCNK9 block | inhibition, % at 10 µM | non-induced KCNK9-HEK293, FluxOR thallium flux;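 active = thallium signal drop beyond 5 SD of the untreated control mean, on both duplicate plates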
KCNK3 confirm – human KCNK3 channel inhibition, confirmation assay; shares compounds with KCNK3 inh; CHO-KCNK3 thallium flux, FluxOR fluorescence; 0% buffer, 100% carvedilol maximal block; ratio percent of control, % at 10 µM; hit rate 99% among 2,400; AID 651638;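 active = ratio percent of control, averaged over triplicates, above buffer control mean plus 5 SD, cut at about 64% in these data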;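 also: ratio is the fluorescence rise from min to max over baseline after thallium stimulus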
KCNK3 noninduced – KCNK3 inhibitor counter-screen hit in non-induced cells | hit rate 40% among 2,400 | shares compounds with KCNK3 inh | non-induced KCNK3 parental cells, FluxOR thallium flux; hits give low values | AID 651747 | thallium flux ratio (lower = more inhibition) at 10 µM;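 active = thallium flux ratio, averaged over three wells, more than 5 SD below the buffer control mean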;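 also: host cells are CHO cells without KCNK3 induction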
Hits are given with their value.

Screening CCc1ccc(CN(C)C(=O)c2ccc3c(c2)OCCO3)cc1 returned hERG rescue inactive, KCNQ1 pot inactive, Kir21 inh inactive, KCNQ1 block inactive, KCNK9 block inactive and KCNK3 inh inactive.
For Fc1ccccc1N1CCN(C2CCCN(Cc3cccc(C(F)(F)F)c3)C2)CC1 (configuration not stated) the results were hERG rescue inactive, KCNQ1 pot inactive, Kir21 inh inactive, KCNQ1 block inactive, KCNK9 block inactive, KCNK3 inh inactive, KCNK9 inh conf inactive, Kir2-1 spec inactive and HEK293 Tl ctr inactive.
CCc1cc2cccc(C)c2nc1SCC(=O)NC1CCCC1 was read as hERG rescue inactive, KCNQ1 pot inactive, Kir21 inh inactive, KCNQ1 block inactive, KCNK9 block -9.04, KCNK3 inh -11.4, KCNK9 inh conf 52.5%, Kir2-1 spec inactive, HEK293 Tl ctr 26.5%, KCNK3 confirm 104.0 and KCNK3 noninduced inactive.
O=C/C(=C\Nc1ccccn1)c1nc2cc(Cl)ccc2o1 was read as hERG rescue inactive, KCNQ1 pot inactive, Kir21 inh inactive, KCNQ1 block inactive, KCNK9 block -8.5, KCNK3 inh inactive, KCNK9 inh conf 35%, Kir2-1 spec inactive, HEK293 Tl ctr inactive, KCNK3 confirm 114 and KCNK3 noninduced inactive.
For CCOC(=O)N1CCC(NC(=O)CSCc2nc(-c3ccc(OCC)cc3)oc2C)CC1 the results were hERG rescue inactive, KCNQ1 pot inactive, Kir21 inh inactive, KCNQ1 block inactive, KCNK9 block inactive and KCNK3 inh inactive.
Screening O=C(NCc1cccs1)C1CCCN(C(=O)Nc2ccccc2)C1 (configuration not stated) returned hERG rescue inactive, KCNQ1 pot inactive, Kir21 inh inactive, KCNQ1 block inactive, KCNK9 block inactive and KCNK3 inh inactive.
`Cc1sc2nc(C3CC3)nc(N3CCN(C(=O)c4ccc(F)cc4)CC3)c2c1C` gave hERG rescue inactive, KCNQ1 pot inactive, Kir21 inh inactive, KCNQ1 block inactive, KCNK9 block -14.3, KCNK3 inh -13.4, KCNK9 inh conf 29.0%, Kir2-1 spec inactive, HEK293 Tl ctr 28.5%, KCNK3 confirm 92.3 and KCNK3 noninduced inactive.
`Cc1cccc(N2CCN(C3CCCCC3NS(=O)(=O)c3ccccc3)CC2C)c1` (configuration not stated) gave hERG rescue inactive, KCNQ1 pot inactive, Kir21 inh inactive, KCNQ1 block inactive, KCNK9 block -15, KCNK3 inh -9.2, KCNK9 inh conf 44%, Kir2-1 spec inactive, HEK293 Tl ctr 45%, KCNK3 confirm 115 and KCNK3 noninduced 0.15.
`O=C(Nc1cccc(-c2cc3ccccc3oc2=O)c1)c1ccc(Br)o1` gave hERG rescue inactive, KCNQ1 pot inactive, Kir21 inh inactive, KCNQ1 block inactive, KCNK9 block -8.7, KCNK3 inh -11, KCNK9 inh conf 34%, Kir2-1 spec inactive, HEK293 Tl ctr inactive, KCNK3 confirm 121 and KCNK3 noninduced 0.15.

Compound activity deposited in PubChem BioAssay by Johns Hopkins Ion Channel Center.
